In article PMC7274130 (Biochimica et Biophysica Acta. Proteins and Proteomics, 2020):

How the values were obtained:
[1] = Degradation of [3H]-THF-γ2 on incubation with rat whole blood; format: in vitro ADME; settings: 37 °C, radio-TLC, mean ± SD, n = 3
[2] = Degradation of [3H]-THF-γ2 on incubation with human whole blood; format: in vitro ADME; settings: 37 °C, radio-TLC, mean ± SD, n = 3
Method in brief: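 Heparinized whole blood from three healthy male donors. 1 ml was pre-warmed 5 min at 37 °C, then spiked with [3H]-THF (Pro- or C-terminal Leu-labelled; final 93 nmol ml−1) and shaken at 37 °C, sampled 0–60 min. Stopped with ice-cold water/acetonitrile; supernatants were dichloromethane-extracted. The aqueous phase went to silica radio-TLC with 1 cm scintillation counting, and fragments were assigned by synthetic-peptide Rf. Mean ± […], n = 3.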

[3] = Degradation of [3H]-THF-γ2 on incubation with mouse whole blood; format: in vitro ADME; settings: 37 °C, radio-TLC; for amount of minor degradation product, % of total: over the 60 min incubation with [3H]-THF
[4] = cited from earlier work
[5] = 60 min incubation with [3H]-THF

H-DGPKFL-OH [3–8]
concentration of degradation product, % of the total peptides present ([1]; 20 min incubation with [3H]-THF): 27.80% ± 3.32 | concentration of degradation product, % of the total peptides present [2, 5]: 30.36% ± 7.84

H-Glu-Asp-Gly-Pro-Lys-OH [2–6]
concentration of degradation product, % of the total peptides present ([1]; 5 min incubation with [3H]-THF): 4.72% ± 1.05 | concentration of degradation product, % of the total peptides present [1, 5]: 54.90% ± 0.87 | concentration of degradation product, % of the total peptides present ([2]; 5 min incubation with [3H]-THF): 2.16% ± 0.96 | concentration of degradation product, % of the total peptides present ([3]; 60 min incubation with [3H]-THF, mean ± SD, n = 3): 36.52% ± 2.69

H-Gly-Pro-Lys-Phe-Leu-OH [4–8]
amount of minor degradation product, % of total [3]: < 10 % of total

H-LEDGPK-OH [1–6]
amount of minor degradation product, % of total [3]: < 10 % of total

H-LEDGPKFL-OH [THF-γ2]
half-life of THF in human plasma [4]: about 12 min
